ChEMBL document CHEMBL1132465, “Design and synthesis of thrombin inhibitors: analogues of MD-805 with reduced stereogenicity and improved potency” (J Med Chem, 1999)

What was measured:
Prothrombin [1] = target: Prothrombin (Bos taurus, UniProt P00735); assay: Inhibitory activity against bovine thrombin
[2] = The compound was evaluated for the dose to double the control plasma APTT value in the human plasma.; type: functional
Procedure, shortened: (§1)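 Human blood was anticoagulated with one-tenth volume 3.8% trisodium citrate and centrifuged at 1300g for 20 min to give platelet-poor plasma. Plasma was spiked with compound at 0 to about 150 μM. It was activated 5 min at 37 °C with bovine cephalin (ellagic acid) reagent, and clotting was started with 20 mM CaCl2. Clot time was read on a coagulometer. Concentration doubling APTT was read from a concentration–APTT plot.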

Prothrombin [3] = target: T1, Prothrombin (Homo sapiens, UniProt P00734); assay: The compound was evaluated for the inhibitory activity against human thrombin
Procedure, shortened: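 Human thrombin (0.0625 U/mL final) in 0.05 M TRIS-HCl pH 8.4 with S-2238, started by enzyme. Absorbance slope at 405 nm was read over 30 s. A range-finding run at about 0.01–100 μM was followed by substrate at 3.125–100 μM with at least two inhibitor levels plus vehicle. DMSO was below 0.5%. Ki = [i]/(Kp/Km − 1) from double-reciprocal plots.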

[4] = The compound was evaluated for the dose to double the control plasma APTT value in the human plasma; type: functional; procedure, shortened: as §1
Prothrombin [5] = target: T1, Prothrombin; assay: Inhibitory activity against human thrombin

SMILES	Ki (Prothrombin [1]) [nM]	further results
C[C@H]1CNc2c(cccc2S(=O)(=O)NC(CCCNC(=N)N)C(=O)N2CCC(CCO)CC2)C1 (some centres undefined)	46	–
CC(C)(c1ccccc1)c1cccc(S(=O)(=O)NC(CCCN=C(N)N)C(=O)N2CCC[C@H]2CO)c1 (some centres undefined)	2900	–
N=C(N)NCCCC(NS(=O)(=O)c1cccc2c1NCCC2)C(=O)N1CCC(CCO)CC1 (centres undefined)	490	–
CC(=O)NCCC1CCN(C(=O)C(CCCN=C(N)N)NS(=O)(=O)c2cccc3c2NCC(C)(C)C3)CC1 (centres undefined)	–	IC200 [4]: 2.15 µM; Ki (Prothrombin [5]): 43 nM
CC(C)(c1ccccc1)c1cccc(S(=O)(=O)NC(CCCNC(=N)N)C(=O)N2CCCC[C@H]2CO)c1 (some centres undefined)	3000	–
CC1(C)CNc2c(cc(Cl)cc2S(=O)(=O)NC(CCCN=C(N)N)C(=O)N2CCC(CCF)CC2)C1 (centres undefined)	–	IC200 [4]: 3.25 µM; Ki (Prothrombin [5]): 6.6 nM
CC1CNc2c(cccc2S(=O)(=O)NC(CCCN=C(N)N)C(=O)N2CCC(CCNC(=O)CCP(=O)(O)O)CC2)C1 (centres undefined)	35200	–
CC1CNc2c(cccc2S(=O)(=O)NC(CCCNC(=N)N)C(=O)N2CCC(CCOC(=O)CCCC(=O)O)CC2)C1 (centres undefined)	170	–

Continued, in another order:

Ki (Prothrombin [1]) [nM]	SMILES	further results
360	CC1CNc2c(cccc2S(=O)(=O)NC(CCCN=C(N)N)C(=O)N2CCCC(O)C2)C1 (centres undefined)	–
45	CC(=O)NCCC1CCN(C(=O)C(CCCN=C(N)N)NS(=O)(=O)c2cccc3c2NCC(C)C3)CC1 (centres undefined)	IC200 [2]: 1.8 µM; Ki (Prothrombin [3]): 66 nM
34	CC1CNc2c(cccc2S(=O)(=O)NC(CCCN=C(N)N)C(=O)N2CCC(CCOC(=O)CCC(=O)O)CC2)C1 (centres undefined)	–
795	CC1CNc2c(cccc2S(=O)(=O)NC(CCCN=C(N)N)C(=O)N2CCCC2)C1 (centres undefined)	–
5180	CC1CNc2c(cccc2S(=O)(=O)NC(CCCN=C(N)N)C(=O)N2CCC(O)CC2)C1 (centres undefined)	–
64	CC1CNc2c(cccc2S(=O)(=O)NC(CCCN=C(N)N)C(=O)N2CCCCC2CO)C1 (centres undefined)	–
64	CC1CNc2c(cccc2S(=O)(=O)NC(CCCNC(=N)N)C(=O)N2CCC(CO)CC2)C1 (centres undefined)	–
650	CC1CNc2c(cccc2S(=O)(=O)NC(CCCN=C(N)N)C(=O)N2CCC(CCNC(=O)CCC(=O)O)CC2)C1 (centres undefined)	–
1500	CC1CNc2c(cccc2S(=O)(=O)NC(CCCN=C(N)N)C(=O)N2CCC[C@@H](CO)C2)C1 (some centres undefined)	–
2600	CC1CNc2c(cccc2S(=O)(=O)NC(CCCN=C(N)N)C(=O)N2CCC(CC(=O)O)CC2)C1 (centres undefined)	–
27	CCC1CCN(C(=O)C(CCCN=C(N)N)NS(=O)(=O)c2cccc3c2NCC(C)C3)CC1 (centres undefined)	IC200 [4]: 6.27 µM
